This is a sample that favours compounds with a hit; in the whole collection about 1.2% have one here.
HKDC1 inh – blocks human hexokinase HKDC1 activity; recombinant HKDC1, G6PDH/diaphorase resazurin coupled fluorescence; inhibition, % at 20 µM; 340,000 tested, 0.16% active;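 active = inhibition above about 35% when tested at 20 µM, limit read from the data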;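 note: plate controls were DMSO wells with enzyme for no effect and DMSO wells lacking enzyme for full effect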
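test system = in-house recombinant HK5 (HKDC1) enzyme | amount = HKDC1 at 5 µg/mL | control set = DMSO-enzyme wells negative, buffer-substituted wells positive | compound = one dose of 20 µM, 1% DMSO | schedule = reaction time 90 min, room temperature, protected from light | technique = resorufin fluorescence at 613 nm | reagent = glucose with 1 mM ATP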
Dynein cargo inh – blocks dynein driven cargo transport along microtubules; 220,000 tested, 0.47% active; z-score, hits read low; 3617.4 mouse cells, GR-EGFP nuclear translocation imaging; test concentration mostly 20 µM; stimulated with dexamethasone, 1 µM; active compounds read low;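 active = plate z-score of nuclear minus cytoplasmic receptor signal below a set negative limit, without overly bright fluorescence or cell loss, cut at about -3.5 in these data, passing the limit was not always enough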;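 note: z-score of nuclear minus cytoplasmic ring GR-EGFP intensity difference per well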
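Buffer or medium: tet-free, stripped-serum medium; Also added: dexamethasone, 1.0 µM final; Technique: high-content fluorescence imaging after fixation; Times: 48 h induction, 1 h compound, 30 min dex at 37 °C; Read-out: per-cell GR-EGFP intensity, nucleus versus surrounding cytoplasmic ring, well-averaged.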
PERK inhibitor – inhibitors of human PERK kinase; Q9NZJ5; 220,000 tested, 0.17% active; inhibition, % at 5.6 µM; CHO PERK-DD fusion, SEAP luminescence translation reporter;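 active = inhibition above the mean inhibition of all tested compounds plus 3 SD, set separately per screening campaign, cut at about 2.9% in these data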;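 note: PERK kinase domain activated by AP20187 dimerizer at 100 nM; 0% = DMSO with dimerizer and 100% = rapamycin at 8.4 µM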
HSV augment – increases HSV replication in cells; HSV replication augmentation in cells, fold increase; maximum fold increase; 220,000 tested, 0.005% active; in the data active = maximum fold increase above about 1.5; inconclusive = no clear call, values can overlap the other calls; tested in PC3 cells
TbHK1 inh – blocks Trypanosoma brucei hexokinase 1 activity | recombinant TbHK1, G6PDH-coupled NADH A340 | inhibition, % at 10 µM | 220,000 tested, 0.11% active;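 active = inhibition of 50% or more in the single-dose primary screen; inactive = inhibition below 50%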
Autophagy mod – alters autophagy in cells; calls only at 10 µM (by protocol); MEF GFP-LC3 puncta imaging; test concentration mostly 10 µM; AID 463193; 190,000 tested, 0.98% active;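 active = percentage of spot-positive cells more than 3 SD above its plate mean, without a fluorescence outlier flag or 80% toxicity; inconclusive = no clear call, values can overlap the other calls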;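 note: spot-positive cell cutoff set from DMSO-treated cells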
* = called active by the depositor; i = inactive; ? = inconclusive; . = no result given; + = active, no number.

SMILES	HKDC1 inh	Dynein cargo inh	PERK inhibitor	HSV augment	TbHK1 inh	Autophagy mod
Cc1ccc(C(=O)N/N=C/c2ccc(-c3ccccc3[N+](=O)[O-])o2)cn1	8.0	0.309	0.5	i	-47.2	i
COC(=O)[C@@]1(Cc2ccc(OC)cc2)[C@@H]2C(=CC(=O)[C@H]2CC(=O)C(=O)N2CCCC2)CN1C(=O)c1ccccc1	10.7	-4.74*	-0.9	i	-1.1	i
CN(CC(=O)Nc1ccc(OC(F)(F)F)cc1)C(=O)c1ccccc1SCC(=O)N1CCCC1	-0.1	.	.	.	.	.
COCCCNC(=O)C(C#N)c1nc2ccccc2nc1N1CCCC1 (configuration not stated)	-3.5	-0.121	-0.1	i	-9.2	i
O=C(CSCc1ccco1)Nc1cc(C(F)(F)F)ccc1N1CCOCC1	-7.1	-0.324	-1.1	i	5.9	+
C/C(=N\NC(=O)c1ccncc1)c1ccc(N2CCOCC2)cc1	-8.6	.	.	.	.	.
COCCNCCCCOc1ccccc1-c1ccccc1	-12.8	0.11	-1.0	.	2.7	i
COc1ccc2oc(=O)c(-c3nnc(NCc4ccco4)s3)cc2c1	5.8	0.44	0.4	i	-6.7	+
Cc1ccccc1OCc1nc(-c2ccc(NC(=O)c3ccc4c(c3)OCO4)cc2)no1	-3.4	-1.04	0.3	i	4.8	+
Cc1nc(Cl)sc1C(=O)Nc1cc(F)cc(F)c1	-1.6	.	.	.	.	.
CC1CCCC(NC(=O)COC(=O)c2ccccc2[N+](=O)[O-])C1C (configuration not stated)	-6.6	0.0947	0.2	i	7.7	+
Cc1ccc(Nc2nc(Oc3ccc(=O)[nH]n3)nc(N(C)C)n2)cc1	-2.2	-0.862	0.2	i	6.7	+
C[C@@H](NC(=O)Cn1ccc(N)nc1=O)c1cccc2ccccc12	-5.2	.	.	.	.	.
CCCCCCOc1ccc(/C(C)=N/NC2=NCCN2)cc1[N+](=O)[O-]	11.8	5.73	1.4	i	5.2	+
O=C(COC(=O)C1COc2ccccc2O1)Nc1ccccc1OC(F)F (configuration not stated)	0.6	.	.	.	.	.
Brc1ccc(-c2ccc(/C=N/Nc3nc(N4CCOCC4)nc(N4CCOCC4)n3)o2)cc1	1.0	1.33	-0.4	i	-6.3	+
COc1cccc(N2CCN(c3ncnc4c3cnn4-c3ccc(C)cc3C)CC2)c1	2.5	-1.23	0.8	i	-11.0	+
CCOc1ccc(C(=O)Nc2cc(C)c3c(=O)oc4ccccc4c3n2)cc1	-0.8	-0.926	1.1	i	-32.2	+
CCOC(=O)c1ccccc1NS(=O)(=O)c1ccc(OCC)cc1	13.7	-0.55	-0.5	i	1.4	+
O=C(CSc1nnc(CNC(=O)c2ccccc2F)o1)NC1CCCCC1	-7.9	.	.	.	.	.
CC(C)NC(=O)C1(c2ccccc2)CCOCC1	-9.4	-0.39	0.3	i	3.8	i
CC(=O)N1c2ccc3ccccc3c2C2C=CCC2C1c1ccc(Br)cc1 (configuration not stated)	.	-0.231	-0.3	.	-15.6	i
CCOC(=O)c1ccc(N2C(=O)CC(Sc3nnc(C)s3)C2=O)cc1 (configuration not stated)	-4.0	-3.53*	0.1	i	10.4	i
Cc1ccc(OCCn2cnc3cc([N+](=O)[O-])ccc3c2=O)cc1	-2.0	-0.0162	0.2	i	9.3	+
CCOc1ccccc1N1CC(O)=C(c2nc3ccccc3s2)C1=N	13.5	-0.928	-0.7	i	-15.3	+
SMILES	HKDC1 inh	Dynein cargo inh	PERK inhibitor	HSV augment	TbHK1 inh	Autophagy mod
Fc1ccccc1CSCc1nc2ccccc2[nH]1	-4.8	-1.42	-0.2	i	-0.1	+
Cc1ccc(C)c(N(C)C(=O)COc2cc(=O)n(C)c3ccccc23)c1	-9.3	0.125	-0.6	i	-4.5	+
CC1Cc2ccccc2N1C(=O)c1ccc(F)c(S(=O)(=O)N2CCOCC2)c1 (configuration not stated)	-9.0	.	.	.	.	.
CCSc1ccccc1C(=O)N1CCCC1	-7.3	0.455	0.4	i	-3.8	i
COc1ccc(NC(=S)NC(NC(=O)c2cccc3ccccc23)C(Cl)(Cl)Cl)c([N+](=O)[O-])c1 (configuration not stated)	-2.8	0.907	-0.6	i	-2.3	+
COc1ccc(-c2c[n+]3c4n2CCCCC4=C(c2ccc(Br)cc2)C3)cc1	-4.9	-1.1	-1.0	.	-14.4	i
O=C(c1ccc(N2CCN(C(=O)c3ccc(F)c(F)c3)CC2)cc1)c1cccc(F)c1	7.8	.	.	.	.	.

Assay outcomes deposited in PubChem BioAssay by several laboratories.
